Activity calls are given as the source filed them. The calls are words filed in the database; no cut-off is given here.

Experimental findings from ChEMBL document CHEMBL4673384, “Studying Histone Deacetylase Inhibition and Apoptosis Induction of Psammaplin A Monomers with Modified Thiol Group” (ACS Med Chem Lett, 2021) are described below.

Data set [1] concerns the target Histone deacetylase 3 (Homo sapiens) (UniProt O15379). The data set is described as follows: Inhibition of HDAC3 in human HL-60 cells assessed as increase in Ac-H3 level at 0.5 to 8 uM incubated for 24 hrs by Western blot analysis. It counts as cell-based. The conditions noted are these: dose 0.5-8 µM. A digest of the protocol: (§1)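 Compound given to HL-60 cells for 24 h at the stated concentrations, then lysed. Acetyl-histone H3 and acetyl-α-tubulin levels were read by Western blot, with total H3, α-tubulin or β-actin as references.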
On the technique in general: In western blotting, separated proteins are transferred to a membrane and probed.

The nature of data set [2]: Toxicity in mouse LL/2 cells inoculated C57BL/6J mouse assessed as effect on body weight by measuring initial body weight at 100 mg/kg, ip administered for 12 days and measured for every 2 days (reference value: 18.6 +/- 0.8 g). It counts as organism-based. To be noted: in vivo, 288 h, time 12 day.
For a further data set, the target named is Histone deacetylase 2 (Homo sapiens, UniProt Q92769). The data set is described as follows: Inhibition of HDAC2 in human HL-60 cells assessed as increase in Ac-H3 level at 0.5 to 8 uM incubated for 24 hrs by Western blot analysis. Format: cell-based. To be noted: dose 0.5-8 µM. A digest of the protocol: as §1
Sequence of Histone deacetylase 2 (Q92769 whole entry): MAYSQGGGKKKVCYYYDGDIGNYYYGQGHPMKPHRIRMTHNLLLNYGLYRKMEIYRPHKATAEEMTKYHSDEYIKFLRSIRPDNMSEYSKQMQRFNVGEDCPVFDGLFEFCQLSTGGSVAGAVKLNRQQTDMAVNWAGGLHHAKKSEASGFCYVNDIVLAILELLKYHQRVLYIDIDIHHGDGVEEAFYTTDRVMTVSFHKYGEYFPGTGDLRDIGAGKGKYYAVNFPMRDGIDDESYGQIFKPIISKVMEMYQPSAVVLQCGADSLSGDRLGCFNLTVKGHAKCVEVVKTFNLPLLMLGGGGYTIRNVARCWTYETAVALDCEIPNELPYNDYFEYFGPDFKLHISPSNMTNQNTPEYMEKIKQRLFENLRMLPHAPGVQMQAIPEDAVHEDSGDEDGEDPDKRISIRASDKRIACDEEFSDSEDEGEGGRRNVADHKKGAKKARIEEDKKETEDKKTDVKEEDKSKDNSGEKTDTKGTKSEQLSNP
In data set [3] the test system is HL-60. Kind of data set: Induction of apoptosis in human HL-60 cells assessed as cleavage of PARP at 0.5 to 8 uM after 24 hrs Western blot analysis. To be noted: dose 0.5-8 µM. Format: functional, cell-based. A digest of the protocol:
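HL-60 cells were treated for 24 h at the indicated concentrations, then analysed by Western blot. Blots were probed for cleavage of PARP and caspase-3, -8 and -9. Ac-H3, Ac-α-tubulin and β-actin were also detected, with β-actin as the loading reference.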

Data set [4] deals with HL-60. Kind of data set: Induction of apoptosis in human HL-60 cells assessed as late apoptotic cells at 8 uM incubated for 24 hrs by propidium iodide and annexin-V FITC staining based FACS analysis (reference value: 4.2 %). It counts as functional. (Flow cytometry measures light scatter and fluorescence of single cells or particles in a stream.)
Data set [5] deals with HL-60. Kind of data set: Induction of apoptosis in human HL-60 cells assessed as early apoptotic cells at 8 uM incubated for 24 hrs by propidium iodide and annexin-V FITC staining based FACS analysis (reference value: 2.9 %). Format: functional.
In data set [6] the test system is HL-60. Kind of data set: Induction of apoptosis in human HL60 cells assessed as necrotic cells at 4 uM incubated for 24 hrs by propidium iodide and annexin-V FITC staining based FACS analysis (reference value: 0.5 %). Format: functional.
Data set [7] concerns HL-60. The data set is described as follows: Induction of apoptosis in human HL-60 cells assessed as late apoptotic cells at 4 uM incubated for 24 hrs by propidium iodide and annexin-V FITC staining based FACS analysis (reference value: 4.2 %). Format: functional.
Data set [8] concerns HL-60. Kind of data set: Induction of apoptosis in human HL-60 cells assessed as viable cells at 4 uM incubated for 24 hrs by propidium iodide and annexin-V FITC staining based FACS analysis (reference value: 92.05 %). It counts as functional. The conditions noted are these: read-out: Activity.
The test system of data set [9] is HL-60. Kind of data set: Induction of apoptosis in human HL-60 cells assessed as necrotic cells at 2 uM incubated for 24 hrs by propidium iodide and annexin-V FITC staining based FACS analysis (reference value: 0.5 %). Format: functional.
The subject of data set [10] is HL-60. Kind of data set: Induction of apoptosis in human HL-60 cells assessed as late apoptotic cells at 2 uM incubated for 24 hrs by propidium iodide and annexin-V FITC staining based FACS analysis (reference value: 4.2 %). It counts as functional.
The subject of data set [11] is HL-60. Kind of data set: Induction of apoptosis in human HL-60 cells assessed as early apoptotic cells at 2 uM incubated for 24 hrs by propidium iodide and annexin-V FITC staining based FACS analysis (reference value: 2.9 %). Format: functional.
In data set [12] the test system is HL-60. Kind of data set: Induction of apoptosis in human HL60 cells assessed as viable cells at 2 uM incubated for 24 hrs by propidium iodide and annexin-V FITC staining based FACS analysis (reference value: 92.05 %). The conditions noted are these: read-out: Activity. It counts as functional.
Data set [13] deals with T1, Protein deacetylase HDAC6 (Homo sapiens) (UniProt Q9UBN7).
T1 sequence (whole entry): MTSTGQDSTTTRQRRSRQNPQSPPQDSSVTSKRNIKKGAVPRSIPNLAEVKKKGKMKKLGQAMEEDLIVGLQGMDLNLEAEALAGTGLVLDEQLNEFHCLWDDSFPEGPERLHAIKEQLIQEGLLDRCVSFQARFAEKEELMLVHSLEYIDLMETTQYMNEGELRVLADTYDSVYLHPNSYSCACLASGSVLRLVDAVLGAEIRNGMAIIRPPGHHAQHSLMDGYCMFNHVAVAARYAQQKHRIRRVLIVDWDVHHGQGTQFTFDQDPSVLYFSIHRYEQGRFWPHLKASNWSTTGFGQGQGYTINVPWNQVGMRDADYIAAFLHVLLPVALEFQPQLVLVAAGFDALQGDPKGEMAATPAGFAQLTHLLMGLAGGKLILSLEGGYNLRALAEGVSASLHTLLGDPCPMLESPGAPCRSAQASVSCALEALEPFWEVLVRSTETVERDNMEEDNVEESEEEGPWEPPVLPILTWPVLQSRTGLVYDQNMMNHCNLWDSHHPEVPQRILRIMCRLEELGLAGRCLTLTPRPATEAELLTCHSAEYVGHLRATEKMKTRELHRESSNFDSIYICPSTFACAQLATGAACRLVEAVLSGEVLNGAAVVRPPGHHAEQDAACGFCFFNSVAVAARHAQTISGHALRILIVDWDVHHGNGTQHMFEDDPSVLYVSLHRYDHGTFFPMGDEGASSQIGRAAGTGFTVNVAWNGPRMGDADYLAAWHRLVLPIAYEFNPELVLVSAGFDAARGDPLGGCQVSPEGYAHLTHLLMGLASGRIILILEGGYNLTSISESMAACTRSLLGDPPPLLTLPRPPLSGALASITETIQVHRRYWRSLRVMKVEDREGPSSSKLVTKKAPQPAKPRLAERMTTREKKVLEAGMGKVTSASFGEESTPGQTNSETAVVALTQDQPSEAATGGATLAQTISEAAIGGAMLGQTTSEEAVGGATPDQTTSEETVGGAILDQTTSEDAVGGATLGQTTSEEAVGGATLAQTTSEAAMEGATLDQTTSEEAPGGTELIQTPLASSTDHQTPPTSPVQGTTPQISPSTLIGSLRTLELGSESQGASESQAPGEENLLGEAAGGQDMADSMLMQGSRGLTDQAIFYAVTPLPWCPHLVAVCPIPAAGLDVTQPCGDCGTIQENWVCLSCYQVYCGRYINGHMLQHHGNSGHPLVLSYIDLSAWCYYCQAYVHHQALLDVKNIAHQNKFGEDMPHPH
Kind of data set: Inhibition of HDAC6 in human HL-60 cells assessed as increase in acetylated alpha tubulin level at 0.5 to 8 uM after 24 hrs by Western blot analysis. To be noted: dose 0.5-8 µM. Format: cell-based. Put shortly: as §1

Data set [14] concerns the target T1, Protein deacetylase HDAC6 (Homo sapiens). Kind of data set: Inhibition of HDAC6 in human HL-60 cells assessed as increase in acetylated alpha tubulin level at 0.5 uM after 24 hrs by Western blot analysis. Format: cell-based. A digest of the protocol: as §1
In data set [15] the test system is HL-60. Kind of data set: Induction of apoptosis in human HL-60 cells assessed as early apoptotic cells at 1 uM incubated for 24 hrs by propidium iodide and annexin-V FITC staining based FACS analysis (reference value: 2.8 %). Format: functional.
Data set [16] has as its system HL-60. The data set is described as follows: Induction of apoptosis in human HL-60 cells assessed as early apoptotic cells at 0.5 uM incubated for 24 hrs by propidium iodide and annexin-V FITC staining based FACS analysis (reference value: 2.8 %). It counts as functional.
The test system of data set [17] is HL-60. Kind of data set: Induction of apoptosis in human HL-60 cells assessed as viable cells at 1 uM incubated for 24 hrs by propidium iodide and annexin-V FITC staining based FACS analysis (reference value: 92.5 %). It counts as functional. To be noted: read-out: Activity.

Sequence of Histone deacetylase 3 (Homo sapiens) (O15379 whole entry): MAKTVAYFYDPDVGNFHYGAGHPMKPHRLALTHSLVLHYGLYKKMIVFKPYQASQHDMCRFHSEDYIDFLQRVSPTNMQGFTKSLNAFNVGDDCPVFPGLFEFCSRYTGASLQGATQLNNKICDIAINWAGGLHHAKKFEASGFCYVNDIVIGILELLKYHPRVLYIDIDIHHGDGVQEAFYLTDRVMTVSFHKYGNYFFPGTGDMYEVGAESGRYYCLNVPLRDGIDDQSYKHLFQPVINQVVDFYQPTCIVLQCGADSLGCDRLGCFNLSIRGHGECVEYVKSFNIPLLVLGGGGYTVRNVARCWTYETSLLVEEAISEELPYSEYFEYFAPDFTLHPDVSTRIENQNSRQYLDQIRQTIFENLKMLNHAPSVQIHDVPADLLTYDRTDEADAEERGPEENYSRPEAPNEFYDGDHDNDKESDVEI

Take `O=C(NCCS)/C(Cc1ccc(O)c(Br)c1)=N/O`: the inhibition result (in data set [1]; at Histone deacetylase 2) was “Active” in each case. For the same compound, the Activity amounted to 18.6 g in data set [2]; 25.1% with HL-60 [4]; 3.3% with HL-60 [5]; 0.3% in the data set on HL-60 [6]; 4.7% in the data set on HL-60 [7]; 0.3% in the data set with HL-60 [9]. The Activity is 3.7% in the data set on HL-60 [10] and 2.4% in the data set on HL-60 [11]. In addition, the outcome with HL-60 [3] was Active. Further, the viability at 4 µM in the data set on HL-60 [8] stood at 93.3%. Also, in the data set with HL-60 [12], the viability at 2 µM worked out at 93.6%. The inhibition entry in [13] was “inactive”.
With `O=C(CCNC(=O)/C(Cc1ccc(O)c(Br)c1)=N/O)NO`, the inhibition entry in [14] is “Active”. The Activity came to 7.1% in the data set on HL-60 [15] and 1.9% in the data set on HL-60 [16].
As to `O=C(NCCSSCCNC(=O)/C(Cc1ccc(O)c(Br)c1)=N/O)/C(Cc1ccc(O)c(Br)c1)=N/O` [PSAMMAPLIN A], the inhibition entry (in data set [1]; at Histone deacetylase 2) was “Active” each time. Moreover, the result in the data set on HL-60 [3] was Active. The Activity stood at 3.7% with HL-60 [6]; 26.7% in the data set with HL-60 [7]; 3.9% in the data set with HL-60 [9]; 24.9% in the data set with HL-60 [10]; 4.1% with HL-60 [11]. The viability at 4 µM in the data set on HL-60 [8] was 66.2%. Besides, the viability at 2 µM in the data set with HL-60 [12] was found to be 67.1%. In addition, the viability at 1 µM in the data set with HL-60 [17] was 88.8%. For the same compound, the inhibition entry in data set [13] is “inactive”.
